Screening results from PubChem BioAssay.
Rows were chosen to be rich in hits. Some 4.9% of all compounds tested hit in one or more screens of this group.
STAT3 blocker: inhibitors of IL-6 induced STAT3 signaling. U3A cells, IL-6 STAT3-luciferase reporter, luminescence; host cell line lacks STAT1. inhibition, % at 5.5 µM. 0.89% of 190,000 active. AID 862;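 active = inhibition above the mean inhibition across all screened compounds plus 3 SD, cut at about 44% in these data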
FLuc act counter: affects firefly luciferase, flagging false hits in luciferase stimulation screens; P08659; ATPlite luciferase biochemical, luminescence, 10 min; 0 = ATP-free wells, 1 = DMSO control; activation factor at 10 µM; 200,000 tested, under 10 active; AID 1027;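 active = luciferase activation factor, scaled between plate controls, of at least 2 with compound at 10 µM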
Target sequence (P08659 whole entry, looked up): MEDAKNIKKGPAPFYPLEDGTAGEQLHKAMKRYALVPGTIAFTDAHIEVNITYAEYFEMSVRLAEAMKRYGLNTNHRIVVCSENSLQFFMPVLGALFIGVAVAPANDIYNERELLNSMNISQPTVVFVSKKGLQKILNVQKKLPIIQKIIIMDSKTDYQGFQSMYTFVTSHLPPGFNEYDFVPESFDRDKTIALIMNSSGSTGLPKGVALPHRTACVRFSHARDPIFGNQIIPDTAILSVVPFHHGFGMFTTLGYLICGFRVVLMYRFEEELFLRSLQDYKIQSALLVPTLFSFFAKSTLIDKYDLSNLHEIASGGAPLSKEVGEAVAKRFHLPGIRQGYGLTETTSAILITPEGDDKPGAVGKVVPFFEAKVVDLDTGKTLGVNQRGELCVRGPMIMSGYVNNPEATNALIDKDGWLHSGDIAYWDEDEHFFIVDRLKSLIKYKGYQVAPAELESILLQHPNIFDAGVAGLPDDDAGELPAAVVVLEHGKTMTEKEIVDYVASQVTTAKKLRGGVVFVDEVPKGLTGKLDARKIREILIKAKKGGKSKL
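Material: Luciferase/luciferin reagent mix; Doses: test compounds dosed from 2 mM stocks in 100% DMSO; Schedule: 10 min incubation after luciferase reagent addition, room temperature; Measured by: luminescence from luciferase reaction; Read-out: luminescence gain marking luciferase activators.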
FLuc inh counter: Photinus pyralis luciferase inhibition counter-screen; P08659; ATPLite firefly luciferase biochemical luminescence, 10 min; inhibition, % at 10 µM; 1.5% of 200,000 active; AID 1006;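 active = inhibition above about 50% when tested at 10 µM, limit read from the data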
STAT3 activator: STAT3 signaling activation | activation (% of control), % at 5.6 µM | U3A cells, IL-6 STAT3-luciferase reporter, luminescence; 100% = signal with IL-6 EC80 alone | AID 871 | 0.91% of 190,000 active;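 active = activation above the screen-wide mean of compound activation plus 3 SD, cut at about 130% in these data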
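Test system: human U3A cells carrying STAT3-luciferase construct; control set: IL-6-only wells as 100% reference; timing: compound pre-incubation 1 h before IL-6, then 6 h stimulation at 37 °C; also added: IL-6 stimulus at 33 ng/mL final; evaluation: % activation versus median of IL-6-stimulated wells; detection: reporter luminescence signal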
STAT1 activator: increases IFN-gamma driven STAT1 reporter signal; NIH 3T3 STAT1-luciferase reporter, luminescence; 100% = IFN-gamma alone, no compound; activation (% of control), % at 5.5 µM; 2.6% of 200,000 active; AID 932;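 active = activation above the screen-wide mean activation plus 3 SD, cut at about 130% in these data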
STAT1 inh: STAT1 signaling inhibition. inhibition, % at 5.5 µM. NIH 3T3 STAT1-luciferase reporter, IFN-gamma, luminescence. 0.35% of 200,000 active;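 active = inhibition above a set limit, the mean inhibition across all tested compounds plus 3 SD, cut at about 34% in these data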
STAT1 activ conf: confirmation of STAT1 signaling activators; shares compounds with STAT1 activator; NIH 3T3 STAT1-luciferase reporter, IFN-gamma potentiation, luminescence; 100% = IFN-gamma EC80 alone, no compound; activation (% of control), % at 5.7 µM; 97% of 1,200 active; AID 1262;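 active = activation above a set limit carried over from the earlier primary STAT1 screen, cut at about 140% in these data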
NFkB act: counter-screen for STAT1 activators: NF-kappaB activation; shares compounds with STAT1 activator; HEK293T NF-kB luciferase reporter, TNF-alpha stimulated, luminescence; 100% = TNF-alpha with vehicle only; activation (% of control), % at 5.7 µM; 43% of 1,200 active; AID 1306;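 active = activation above the mean of solvent-only control wells plus 3 SD, set per campaign, cut at about 130% in these data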;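 also: TNF-alpha given at a submaximal dose yielding about 80% of full reporter signal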
STAT3 act 2: counter-screen for STAT1 activators: human STAT3 activation; shares compounds with STAT1 activator; U3A cells STAT3-luciferase reporter, IL-6, luminescence; cells lack STAT1; 100 = IL-6 alone, no compound effect; activation (% of control), % at 5.7 µM; 46% of 1,200 active;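 active = activation above the solvent-only control well mean plus 3 SD, set per plate batch, cut at about 110% in these data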;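 also: higher means more STAT3 reporter activation so hits are non-selective activators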
Hits are given with their value; n = inactive; x = not tested or not shown.

SMILES	STAT3 blocker	FLuc act counter	FLuc inh counter	STAT3 activator	STAT1 activator	STAT1 inh	STAT1 activ conf	NFkB act	STAT3 act 2
Cc1cccc2c1[nH]c1nc(N/N=C\c3ccco3)nnc12	n	n	n	n	n	n	x	x	x
O=C(Nc1ccc(N=Nc2ccccc2)cc1)c1ccccc1Cl	n	n	n	n	180	n	204	153	120
COc1nc(-c2ccccc2)nc(C)c1CC(=O)O	n	n	n	n	n	n	x	x	x
Cc1ccc2c(c1)N=C(c1ccc(F)cc1)CO2	n	n	n	n	164	n	195	144	111
O=C(COc1ccc(Br)cc1CNCCCN1CCOCC1)Nc1ccccc1	n	n	n	n	n	n	x	x	x
CCOC(=O)c1ccc2nc(NC(C)=O)sc2c1	n	n	n	n	161	n	168	n	n
Cc1cc(NCCOCCO)n2ncc(-c3ccc(Cl)cc3)c2n1	n	n	n	n	177	n	265	135	133
O=C(Nc1nc(-c2ccc3c(c2)OCCO3)cs1)C1CCCC1	n	n	n	n	155.6	n	188.2	134.4	120.6
Cc1ccsc1/C=N/NC(=O)c1sccc1C	n	n	n	n	153.3	n	173.4	n	111.7
C=CCNC(=O)C1CCN(c2ccc(S(=O)(=O)N3CCOCC3)cc2[N+](=O)[O-])CC1	n	n	n	n	n	n	x	x	x
Cn1ccc(C(=O)Nc2ccc(Br)cc2Br)n1	n	n	n	n	168	n	200	n	n
Cc1ccc(-c2cnc(-c3ccncc3)o2)cc1	n	n	n	n	153	n	154	n	n
CC(CC(=O)Nc1nc2ccccc2[nH]1)n1ccnc1 (stereo not given)	n	n	n	n	n	n	x	x	x
COc1ccc2cc(C(N)=O)c(=Nc3ccccc3)oc2c1	n	n	n	n	152	n	142	n	n
O=C(CCc1nnc(CCCc2ccccc2)o1)NC(C1CC1)C1CC1	n	n	n	n	154	n	206	145	129
Cc1cccc(/C=N\NC(=O)c2ccc(Cl)cc2)c1O	n	n	n	n	155	n	161	n	n
Cc1ccc(C2=Nc3cccnc3C(c3ccccc3)=NN2)cc1	n	n	n	n	156.4	n	201.8	142.7	114.8
CC(=O)Nc1cccc(Oc2ncnc3scc(-c4ccc(C(C)C)cc4)c23)c1	n	n	n	n	n	n	x	x	x
CCCc1nn(C)c(C(=O)Nc2ccccc2)c1Cl	n	n	n	n	170	n	199	n	n
NS(=O)(=O)c1ccc(N/C=C\C(=O)c2ccc(F)cc2)cc1	n	n	n	n	156	n	188	n	115
Oc1[nH]c2ccccc2c1C=Nc1ccc2c(c1)OCO2	n	n	n	n	191.7	n	263.3	144.2	n
O=[N+]([O-])c1cccc(-c2cn3ccccc3n2)c1	n	n	n	n	153.1	n	206.1	140.9	114.7
COc1cccc(-c2cn3nc(C)c(C)nc3n2)c1	n	n	n	n	n	n	x	x	x
O=C(NCC1(c2ccccc2)CCCC1)c1ccc(Br)o1	n	n	n	n	n	n	x	x	x
O=C(COc1ccc(Cl)cc1)NC1=NN(c2ccccc2)C(=O)C1	n	n	n	n	n	n	x	x	x
SMILES	STAT3 blocker	FLuc act counter	FLuc inh counter	STAT3 activator	STAT1 activator	STAT1 inh	STAT1 activ conf	NFkB act	STAT3 act 2
COc1ccc(Cl)cc1N1C(=N)SCC1=O	n	n	n	n	n	n	x	x	x
COc1ccc(-c2ccn(-c3cccc(F)n3)n2)cc1	n	n	n	n	154	n	178	n	122
CCOC(=O)CN(C(=O)COc1ccc2c(C)cc(=O)oc2c1)c1ccc(OCC)cc1	n	n	n	n	n	n	x	x	x
CC(C)c1ccc(NC(=O)CSc2ncccc2C(=O)Oc2cccc([N+](=O)[O-])c2)cc1	n	n	n	n	n	n	x	x	x
O=C(CCl)N(Cc1ccccc1)c1ccccc1	n	n	n	n	n	n	x	x	x
C/C(=N/NC(=O)c1ccoc1C)C12CC3CC(CC(C3)C1)C2	n	n	n	n	n	n	x	x	x
Clc1ccc(OCc2nc(-c3ccncc3)no2)c(Br)c1	n	n	n	n	152.3	n	233.3	140.6	122.9
O=C(Cc1ccc(Cl)cc1)Nc1ccc2c(c1)C(=O)NC2=O	n	n	n	n	n	n	x	x	x
O=c1c(-c2nc3ccccc3s2)cccn1Cc1ccccc1	n	n	n	n	161	n	211	n	n
COc1ccc(S(=O)(=O)N(C)C)cc1NC(=O)CSc1nnc(-c2cccnc2)o1	n	n	n	n	n	n	x	x	x
CC(=O)COc1ccc2c(C)c(-c3ccccc3)c(=O)oc2c1	n	n	n	n	155.7	n	155.8	n	n
COc1ccc(N=Cc2c(O)[nH]c3ccccc23)cc1	n	n	51.8	n	216.4	n	269.1	134.5	111.0
CCOc1oc(-c2ccc(OC)cc2)nc1C(F)(F)F	n	n	n	n	n	n	x	x	x
Cc1nc2nc(-c3cccs3)cn2nc1C	n	n	n	n	152	n	165	134	n
C=CCNc1nc(-c2ccc(Cl)cc2)cs1	n	n	n	n	182	n	215	141	n
O=C(COC(=O)C1CC2C=CC1C2)Nc1ccccc1F (stereo not given)	n	n	n	n	n	n	x	x	x
CN(C)C(=O)CSc1nnc(Cc2ccccc2)n1CC1CCCO1 (stereo not given)	n	n	n	n	n	n	x	x	x
O=C(c1ccccc1)n1nnc2ccccc21	n	n	n	n	n	n	x	x	x
COc1ccc(-c2cc3ncc(-c4ccccc4)c(N)n3n2)cc1	n	n	78.7	n	156.4	n	197.5	n	n
Cc1ccc(NC(=O)c2scc3c2CCCC3)cc1	n	n	75	n	155	n	252	n	n
N#C/C(=C/c1ccc(N2CCCCC2)o1)C(=O)Nc1ccc(Cl)cc1	n	n	n	n	155	n	183	n	n
